This is a sample that favours compounds with a hit; in the whole collection about 4% have one here.
hERG rescue: hERG rescue from dofetilide block, primary screen, cell-based, CHO-hERG, FluxOR thallium flux, dofetilide IC70; Voltage-gated inwardly rectifying potassium channel KCNH2 (Homo sapiens), Q12809; dofetilide IC70 present; activation (rescue from dofetilide block), less the hit threshold, % at 10 µM; actives 0.51% (n = 310,000);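 active = activation above the mean of controls blocked by dofetilide plus 5 SD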;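 also: thallium influx through hERG after potassium depolarization seen as dye fluorescence rise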
PHOSPHO1 block: PubChem AID 1565; recombinant PHOSPHO1, absorbance phosphatase assay; Phosphoethanolamine/phosphocholine phosphatase (Homo sapiens), Q8TCT1; inhibition, % at 13.3 µM; actives 1.1% (n = 290,000); in the data active = inhibition above about 60%
KCNK9 inh: KCNK9 potassium channel inhibitors, primary screen, HEK293 cells, thallium flux. AID 488922, 2010. B-score at 10 µM. actives 1.2% (n = 310,000). FluxOR thallium flux fluorescence; active compounds read low. Potassium channel subfamily K member 9 (Homo sapiens), Q9NPC2;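 active = ratio B-score over 3 SD below the library mean, with starting fluorescence within 5 SD of its mean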;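 also: negative B-score means less thallium flux so channel inhibition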
KCNQ1 block: inhibitors of human KCNQ1 channel, primary screen, cell-based, thallium flux, high-throughput | Potassium voltage-gated channel subfamily KQT member 1 (Homo sapiens), P51787 | CHO-K1 KCNQ1, FluxOR thallium flux fluorescence; active compounds read high | actives 1.3% (n = 310,000) | B-score at 10 µM;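 active = compounds whose thallium flux B-score, printed positive for inhibition, exceeds three library SD while starting fluorescence stays within three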;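 also: channel opened by potassium depolarization with thallium stimulus after 20 min compound exposure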
KCNQ1 act: potentiators or activators of KCNQ1 channel, primary screen, cell-based, thallium flux, high-throughput; Potassium voltage-gated channel subfamily KQT member 1 (Homo sapiens), P51787; CHO-K1 KCNQ1, thallium flux FluxOR fluorescence; active compounds read high; B-score at 10 µM; actives 0.35% (n = 310,000);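 active = fluorescence ratio B-score, a plate-corrected score, at least three library SD, with initial intensity B-score within 5 SD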
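Material: CHO-K1 cells stably expressing KCNQ1. Medium: assay buffer for compound exposure, DMSO matched across wells. Reagent: K+/Tl+ depolarizing stimulus. Compound dosing: single-concentration screen. Times: 37 °C overnight plating, 90-min dark dye load, 20-min compound pretreatment. Technique: FluxOR Tl+ flux fluorescence.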
KCNK3 inh: human KCNK3 channel inhibitors, primary screen, CHO cells, FluxOR thallium flux, B-score. Potassium channel subfamily K member 3 (Homo sapiens), O14649. FluxOR fluorescence; active compounds read low. B-score at 10 µM. actives 0.84% (n = 340,000);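 active = B-score under library mean minus 4 SD, starting fluorescence ratio at most library mean plus 5 SD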;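 also: more negative B-score means stronger inhibition of thallium flux through KCNK3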
KCNK9 block conf: KCNK9 potassium channel inhibitors, confirmation, HEK293 cells, thallium flux, duplicate. shares compounds with KCNK9 inh. FluxOR thallium flux fluorescence. inhibition, % at 10 µM. actives 43% (n = 4,900). AID 492992, 2010;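 active = thallium signal inhibited by more than 5 SD of the compound-free buffer control wells, on both duplicate plates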;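 also: 0% = assay buffer control wells without compound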
Kir2-1 spec: mouse Kir2.1 channel inhibition, confirmation, selectivity assay for KCNK9 modulator project, cell-based, HEK293, thallium flux; Kir2.1 cells, FluxOR thallium flux fluorescence; shares compounds with KCNK9 inh; inhibition, % at 10 µM; actives 4% (n = 4,900);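 active = thallium signal drop more than 5 SD beyond the mean of the no-compound control wells, seen in both duplicate plates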;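 also: signal is fluorescence rise after thallium addition divided by baseline fluorescence; plate controls were assay buffer only for no effect and full block by chlorpromazine control for full effect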
Target sequence (P35561 whole entry, looked up): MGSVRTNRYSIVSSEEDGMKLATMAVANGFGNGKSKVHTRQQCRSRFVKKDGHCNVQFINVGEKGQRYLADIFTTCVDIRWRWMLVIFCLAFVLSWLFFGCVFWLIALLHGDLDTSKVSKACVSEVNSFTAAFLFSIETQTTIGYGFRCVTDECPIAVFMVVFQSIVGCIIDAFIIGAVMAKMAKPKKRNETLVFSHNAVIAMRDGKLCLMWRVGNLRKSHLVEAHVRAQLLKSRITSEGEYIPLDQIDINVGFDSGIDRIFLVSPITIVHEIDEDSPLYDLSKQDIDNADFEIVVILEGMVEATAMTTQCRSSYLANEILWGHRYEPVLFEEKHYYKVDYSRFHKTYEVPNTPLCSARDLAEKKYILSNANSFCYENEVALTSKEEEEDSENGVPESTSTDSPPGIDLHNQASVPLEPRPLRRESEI
KCNK9 uninduced: thallium flux in non-induced HEK293 cells, confirmation, counter-screen for KCNK9 inhibitor project, cell-based, second counter screen, non-induced KCNK9-HEK293; shares compounds with KCNK9 inh; FluxOR thallium flux; inhibition, % at 10 µM; actives 40% (n = 4,900); AID 492997, 2010;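 active = thallium signal drop beyond 5 SD of the untreated control mean, on both duplicate plates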;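 also: plate controls were buffer only IC0 wells for no effect and SID17386958 at its maximal inhibitory level for full effect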
Starred values were filed as active, the others as inactive; i = inactive; x = no result given.

SMILES	hERG rescue	PHOSPHO1 block	KCNK9 inh	KCNQ1 block	KCNQ1 act	KCNK3 inh	KCNK9 block conf	Kir2-1 spec	KCNK9 uninduced
CC(C)=CCCC(C)CN1CCC(n2nccc2NC(=O)c2cccnc2)CC1 (configuration not stated)	-10	-12	i	i	i	i	x	x	x
O=C(NCc1ccccc1)c1onc(CSc2ccc(Cl)cc2)c1C(=O)NCC1CC1	-10	x	i	i	i	i	i	i	i
COc1ccc(-c2csc(/C(C#N)=C\c3ccc(OC)c([N+](=O)[O-])c3)n2)cc1	-10	1	i	i	i	i	x	x	x
O=C(/C=C/c1ccccc1)NC(NC(=S)Nc1cc(Cl)ccc1Cl)C(Cl)(Cl)Cl (configuration not stated)	-11	4	i	11*	i	i	i	i	i
CC(C)(C)c1ccc(OCC(=O)NCc2ccco2)c(Br)c1	-9	-27	i	i	i	i	x	x	x
COC(=O)C1=C(C)N(Cc2ccc(C)cc2)C(=O)/C1=C\c1ccc(O)c(OC)c1	-21	49	-8.9*	i	i	i	62%*	i	40%*
CC(C)C[C@@H](CNCC(=O)[C@H](C)NC(=O)c1[nH]cnc1C(=O)N[C@@H](C)CN)NC(=O)c1nc[nH]c1C(=O)N[C@@H](C)C(=O)O	x	x	x	x	x	i	x	x	x
Cc1cc(C)n(CC(O)CN2c3ccccc3Sc3ccccc32)n1 (configuration not stated)	-11	18	i	6*	i	i	i	i	i
Cc1cc(C(=O)N/N=C/c2ccc(-c3cccc(Cl)c3)o2)n[nH]1	-10	12	-14*	i	i	i	34%*	i	32%*
Cc1c(N=NC2=C(O)CC(C)(C)CC2=O)cc2c(c1[N+](=O)[O-])C(C)(C)CC2(C)C	-11	45	i	6*	i	i	i	i	i
COc1ccc(Br)cc1C(=O)Nc1ccccc1-c1ccccc1	-3	4	-10*	i	i	i	52%*	i	42%*
CC(/C=N\N1CCN(Cc2ccc(C)cc2)CC1)=C\c1ccccc1	-5	-47	i	i	i	i	i	i	i
CC1=NNC(=O)/C1=C\c1cn(-c2ccccc2)nc1-c1ccc(F)cc1	-15	42	i	i	i	i	x	x	x
C/C(C/C(C)=C1/SC(=S)NC1=O)=C1\SC(=S)NC1=O	x	9	x	x	x	i	x	x	x
COCCCn1c(=O)c2sccc2n2c(CCCC(=O)N3CCN(c4ccccn4)CC3)nnc12	-16	37	i	i	i	i	x	x	x
COc1ccc(S(=O)(=O)N2CCOCC2)cc1NC(=O)CSc1nnc(C2CC2)n1C1CC1	x	x	x	x	x	i	x	x	x
CC(C)CC(OC(=O)CC1Sc2ccccc2NC1=O)C(=O)NC1CCCC1 (configuration not stated)	-6	18	-8.9*	i	i	i	i	i	i
Cc1cc(NC(=O)CSCC(=O)OCC(=O)Nc2cc(C)c(C)cc2[N+](=O)[O-])no1	-12	x	i	i	i	i	x	x	x
O=C(CSc1nc2ccccc2c2c1CCCC2)N1CCOCC1	-13	16	i	i	i	i	i	i	i
COC(=O)CCC/C=C1/SCC(NC(=O)c2ccccc2)C1O (configuration not stated)	-11	21	i	i	i	i	x	x	x
Cc1ccc(Oc2ccc(OCC(=O)OC3CCS(=O)(=O)C3)cc2)cc1 (configuration not stated)	-6	x	i	i	i	x	x	x	x
Cc1cc(SCC(=O)c2ccc3c(c2)OCO3)nc2ccccc12	-13	23	i	i	i	i	x	x	x
CC(C)(C)NC(=S)NC(=O)C12CC3CCC(CC(C3)C1)C2	-3	7	i	i	i	i	i	i	i
CCOC(=O)C1(Cc2ccccc2)CCN(Cc2cccn2-c2nccs2)CC1	-7	15	i	i	i	i	i	i	i
C=CC[C@@H](CC(=O)N[C@@H](CO)Cc1ccccc1)C(=O)N[C@@H](COC(=O)[C@@H](CC=C)Cc1ccc(F)cc1)Cc1ccccc1	x	x	x	x	x	i	x	x	x
SMILES	hERG rescue	PHOSPHO1 block	KCNK9 inh	KCNQ1 block	KCNQ1 act	KCNK3 inh	KCNK9 block conf	Kir2-1 spec	KCNK9 uninduced
CCn1c(COc2ccc(C)cc2)nnc1SCC(=O)NCc1ccco1	-6	32	i	i	i	i	x	x	x
C/C(=N\Nc1ncc(Cl)cc1Cl)c1ccccn1	-29	-4	-10*	11*	i	i	50%*	i	36%*
O=C(c1sc2ccccc2c1Cl)N1CCN(c2ccc(F)cc2)CC1	-1	34	i	i	i	i	i	i	i
CCOc1ccccc1NC(=O)C1C2CCC3C(CCC21)C3(Cl)Cl (configuration not stated)	-7	27	i	i	i	i	i	i	32%*
O=C1c2ccccc2NC(c2ccccc2)N1Cc1ccccc1 (configuration not stated)	-11	x	i	i	i	i	x	x	x
COc1ccc(C2C(C(C)=O)=C(Nc3ccccc3)CC(C)(O)C2C(C)=O)cc1OC (configuration not stated)	3	14	i	i	i	i	x	x	x

Screens deposited in PubChem by several laboratories.
